Screening results (PubChem BioAssay)
Only some compounds are listed: those with a hit (about 3.5% of all), similar ones and a draw of the others.
MrgX1 antag: antagonists of human MrgX1 receptor; B-score at 10 µM; MRGX1-HEK293 calcium flux, Fluo-4, BAM8-22 antagonism; stronger effect = lower value; actives 1.3% (n = 310,000); AID 588676; Q96LB2;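 active = calcium-response B-score plate-corrected more than 3 library SD below zero, starting fluorescence within 5 deviations, no agonist response on first addition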;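 note: peak minus trough fluorescence over baseline after final BAM8-22 challenge near maximal dose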
Target sequence (Q96LB2 whole entry, looked up): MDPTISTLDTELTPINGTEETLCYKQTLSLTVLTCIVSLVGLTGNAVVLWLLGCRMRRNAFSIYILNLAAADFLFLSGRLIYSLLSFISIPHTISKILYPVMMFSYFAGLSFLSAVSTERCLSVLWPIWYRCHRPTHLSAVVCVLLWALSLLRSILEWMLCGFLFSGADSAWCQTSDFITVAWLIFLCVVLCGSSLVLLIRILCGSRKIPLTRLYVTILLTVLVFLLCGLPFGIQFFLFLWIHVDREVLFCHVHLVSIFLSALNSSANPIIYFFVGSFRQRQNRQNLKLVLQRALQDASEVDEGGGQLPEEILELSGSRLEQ
MrgX1 agonist: human MrgX1 receptor agonism, primary screen | actives 0.44% (n = 310,000) | MrgX1-HEK293 cells, Fluo-4 calcium fluorescence, agonist mode; stronger effect = higher value | B-score at 10 µM | AID 588627 | Q96LB2;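 active = calcium response B-score plate-corrected fluorescence ratio at least 3 library SD, with starting fluorescence B-score inside 5 SD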
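Material – MrgX1-expressing HEK293 cells · Input – 15,000 cells seeded per well · Dosing – compound as first of three additions · Times – overnight seeding, then 1 h dark dye loading · Measured by – kinetic Fluo-4 NW fluorescence of intracellular calcium · Read-out – B-scored fluorescence response ratio · Benchmarks – positive and negative control wells on each plate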
RGS4 pot: potentiators or activators of RGS4 | HEK293 M3R/inducible RGS4, carbachol calcium flux Fluo4; stronger effect = lower value | B-score at 10 µM | actives 0.92% (n = 310,000);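 active = B-score of the integrated calcium signal more than 4 SD below the library mean, with starting fluorescence not abnormally high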;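 note: negative B-score means reduced calcium response which marks RGS4 activation or potentiation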
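System: HEK293 FlpIn-TREx cells, stable M3R, doxycycline-inducible RGS4. Timing: overnight RGS4 induction, 30 min dye load 37 °C, 20 min compound RT. Also added: carbachol, ECmax concentration. Measured by: Fluo4 fluorescence kinetic imaging of calcium. Evaluation: integrated calcium ratio converted to B score.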
RGS4 inh: human RGS4 inhibition; P49798; HEK293 M3R/RGS4 inducible, Fluo-4 calcium flux; stronger effect = higher value; triggered by carbachol at its EC20; B-score at 10 µM; actives 0.45% (n = 310,000); AID 463165;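 active = B-score, a plate-corrected calcium signal, over three deviations above library mean, with baseline fluorescence within five deviations of library mean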;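 note: RGS4 expression induced by doxycycline in cells with stable M3 receptor; B-score is computed from the integrated fluorescence ratio over baseline after carbachol; higher B-score means a larger calcium signal and so more RGS4 inhibition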
Target sequence (P49798 whole entry, looked up): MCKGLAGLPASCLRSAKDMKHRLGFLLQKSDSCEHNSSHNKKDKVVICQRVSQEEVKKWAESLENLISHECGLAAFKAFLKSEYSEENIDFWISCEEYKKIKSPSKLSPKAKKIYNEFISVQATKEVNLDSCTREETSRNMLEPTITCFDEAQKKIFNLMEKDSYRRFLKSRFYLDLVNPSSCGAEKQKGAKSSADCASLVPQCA
MrgX1 allo act: human MrgX1 positive allosteric modulation, primary screen; Q96LB2; B-score at 10 µM; actives 0.63% (n = 310,000); AID 588675; MrgX1-HEK293, Fluo-4 calcium flux, FDSS; stronger effect = higher value;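 active = plate-corrected calcium response at least 3 library SD above typical, normal starting fluorescence, not activating the receptor alone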;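 note: compound read alongside a low EC10 to EC30 dose of BAM8-22 agonist; peak minus trough fluorescence over baseline measured at the second addition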
MrgX1 ant reconf: human MrgX1 receptor antagonism, re-confirmation screen | shares compounds with MrgX1 antag | MrgX1-HEK293, BAM8-22 calcium flux, Fluo-4; stronger effect = lower value | AID 602420 | remaining BAM8-22 calcium response % of control (stronger effect = lower value), % at 10 µM | actives 19% (n = 2,300);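 active = remaining agonist calcium response no higher than 100% minus 3 SD of agonist-only control wells, with starting fluorescence near control levels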;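 note: agonist BAM8-22 given at a near maximal EC90 to ECmax level; peak minus minimum fluorescence divided by baseline after agonist addition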
HEK293 Ca flux: MrgX1 antagonist counter-screen hit in parental HEK293 cells. actives 2% (n = 4,000). Fluo-4 calcium fluorescence, FDSS. shares compounds with MrgX1 antag. fluorescence ratio F(max-min)/F0 at 10 µM;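 active = duplicate-averaged calcium fluorescence ratio at least three times the standard deviation of buffer wells, a nonspecific response in parental cells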
HEK293 Ca counter: activity in parental HEK293 cells without MrgX1; shares compounds with MrgX1 antag; parental HEK293 calcium flux, Fluo-4 fluorescence ratio; stronger effect = higher value; fluorescence ratio F(max-min)/F0 at 10 µM; actives 0.4% (n = 4,000);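 active = calcium fluorescence ratio, averaged over duplicates, at least 3 SD of the buffer-well ratio, meaning a nonspecific response in receptor-free cells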;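 note: untransfected parental HEK293 lacking MrgX1 used as counterscreen for MrgX1 allosteric activators; fluorescence change taken during the second addition on a kinetic imager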
HEK293 Ca cntr2: MrgX1 activator counter-screen hit in parental HEK293 cells | shares compounds with MrgX1 antag | Fluo-4 calcium fluorescence (FDSS); stronger effect = higher value | fluorescence ratio F(max-min)/F0 at 10 µM | actives 8.7% (n = 4,000);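 active = calcium fluorescence ratio at least three times the spread of buffer wells, meaning a non-specific response in parental cells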
Large screens that a line does not name were inactive (follow-up assays come after a bar, where shown).

COc1cc(CNn2cn[nH]c2=S)ccc1OCC(=O)NC(C)(C)C	MrgX1 antag -4.6 | MrgX1 ant reconf inactive | HEK293 Ca flux inactive | HEK293 Ca counter inactive | HEK293 Ca cntr2 inactive
COc1cc(S(=O)(=O)NC2CCSc3ccccc32)ccc1NC(C)=O (stereo unspecified)	none
CCOc1ccc(N2C(=O)/C(=C/c3cc(OC)c(OC)c(OC)c3)N(CC(=O)OC)C2=S)cc1	none
O=C(Nc1ccc(OCc2ccccc2)cc1)c1ccccc1	MrgX1 antag -9 | MrgX1 ant reconf inactive | HEK293 Ca flux inactive | HEK293 Ca counter inactive | HEK293 Ca cntr2 inactive
COc1ccccc1NC(=O)CN1CC(=O)Nc2ccccc21	none
O=C(Nc1cccc2c1CCCC2)c1ccncc1	MrgX1 antag -8.46 | MrgX1 ant reconf inactive | HEK293 Ca flux inactive | HEK293 Ca counter inactive | HEK293 Ca cntr2 inactive
CC(C)CNC(=O)c1cccc(NC(=O)Cc2ccc(Cl)cc2)c1	MrgX1 antag -5.52 | MrgX1 ant reconf inactive | HEK293 Ca flux inactive | HEK293 Ca counter inactive | HEK293 Ca cntr2 inactive
COc1ccc(C(=O)Nc2nc(C)c(C(=O)N(C)C)s2)cc1OC	MrgX1 antag -8.7 | MrgX1 ant reconf inactive | HEK293 Ca flux inactive | HEK293 Ca counter inactive | HEK293 Ca cntr2 inactive
CC(NC(N)=O)C(=O)OCc1ccc(Cl)cc1Cl (stereo unspecified)	MrgX1 antag -8.2 | MrgX1 ant reconf inactive | HEK293 Ca flux inactive | HEK293 Ca counter inactive | HEK293 Ca cntr2 inactive
O=C1NN(c2ccc(Br)cc2)C(=O)/C1=C\c1ccc(O)cc1O	none
COc1cccc(COc2ccc3c(C)c(Cc4ccccc4)c(=O)oc3c2)c1	MrgX1 antag -6.3 | MrgX1 ant reconf inactive | HEK293 Ca flux inactive | HEK293 Ca counter inactive | HEK293 Ca cntr2 inactive
CCOc1ccc(NC(=S)NC(=O)C2CCCC2)cc1	MrgX1 antag -5.38 | MrgX1 ant reconf inactive | HEK293 Ca flux inactive | HEK293 Ca counter inactive | HEK293 Ca cntr2 inactive
Cc1cc(-c2ccccc2)[nH]c(=O)c1S(=O)(=O)c1ccc(Cl)cc1	MrgX1 antag -8.96 | MrgX1 ant reconf inactive | HEK293 Ca flux inactive | HEK293 Ca counter inactive | HEK293 Ca cntr2 inactive
COc1cc(C)c(Cl)cc1S(=O)(=O)N1CCSC1	none
O=C(CSc1nnc(CNC(=O)c2ccccc2)o1)Nc1ccc2c(c1)OCCO2	MrgX1 antag -5.56 | MrgX1 ant reconf inactive | HEK293 Ca flux inactive | HEK293 Ca counter inactive | HEK293 Ca cntr2 inactive
CNC(=O)c1ccccc1-c1ccccc1	MrgX1 antag -5.3 | MrgX1 ant reconf inactive | HEK293 Ca flux inactive | HEK293 Ca counter inactive | HEK293 Ca cntr2 inactive
COc1ccc(COC(=O)c2ccc(S(=O)(=O)N3CCC(C)CC3)cc2)cc1	MrgX1 antag -6.79 | MrgX1 ant reconf inactive | HEK293 Ca flux inactive | HEK293 Ca counter inactive | HEK293 Ca cntr2 inactive
COc1ccc(C(=O)CN2C(=O)c3ccccc3C2=O)cc1	none
COc1ccc(S(=O)(=O)N2CCCC(C(=O)N3CCOCC3)C2)cc1C (stereo unspecified)	none
FC(F)(F)c1nc(-c2ccncc2)ncc1-c1nnnn1-c1ccccc1	none
CCN1CCN(c2ncnc3c2nnn3Cc2ccccc2)CC1	MrgX1 antag -4.58 | MrgX1 ant reconf inactive | HEK293 Ca flux inactive | HEK293 Ca counter inactive | HEK293 Ca cntr2 inactive
COc1cccc(CN(C)C(=S)Nc2cccc(C)c2)c1	MrgX1 antag -4.89 | MrgX1 ant reconf inactive | HEK293 Ca flux inactive | HEK293 Ca counter inactive | HEK293 Ca cntr2 inactive
CSc1cc(-c2ccncc2)nc(-c2ccc(Cl)cc2)c1	none
CCOC(=O)N1CCN(c2c(Nc3ccc4c(c3)OCCO4)c(=O)c2=O)CC1	MrgX1 antag -6.78 | MrgX1 ant reconf inactive | HEK293 Ca flux inactive | HEK293 Ca counter inactive | HEK293 Ca cntr2 inactive
Oc1cc(O)cc(-c2cc3ccc(O)cc3o2)c1	MrgX1 antag -6 | MrgX1 ant reconf inactive | HEK293 Ca flux inactive | HEK293 Ca counter inactive | HEK293 Ca cntr2 inactive
Cc1ccc(CN2CCCNC2=O)cc1	MrgX1 antag -4.88 | MrgX1 ant reconf inactive | HEK293 Ca flux inactive | HEK293 Ca counter inactive | HEK293 Ca cntr2 inactive
O=C(Nc1ccc(-c2ccccc2)cc1)c1ccccc1	none
Cc1cc(C(=O)COC(=O)c2ccc3c(c2)NC(=O)CS3)c(C)n1CC1CCCO1 (stereo unspecified)	MrgX1 antag -5.9 | MrgX1 ant reconf inactive | HEK293 Ca flux inactive | HEK293 Ca counter inactive | HEK293 Ca cntr2 inactive
CC(C)c1nnc(SCC(=O)NC2CCCC2)n1C	none
Cc1ccc2c(c1)N(CCC(=O)NC1CCCCC1C)C(=O)CO2 (stereo unspecified)	none
CC(C)(C)CC(=O)Nc1cc2c3c(c1)CCC(=O)N3CCC2	MrgX1 antag -4.9 | MrgX1 ant reconf inactive | HEK293 Ca flux inactive | HEK293 Ca counter inactive | HEK293 Ca cntr2 inactive
CN(C)CCCN1c2ccccc2CCc2ccccc21	none (no result: RGS4 pot, RGS4 inh)
COc1ccc(OCC(=O)N2CCc3c([nH]c4ccccc34)C2c2ccccn2)cc1 (stereo unspecified)	MrgX1 antag -6.4 | MrgX1 ant reconf inactive | HEK293 Ca flux inactive | HEK293 Ca counter inactive | HEK293 Ca cntr2 inactive
CSc1nc2sc3c(c2c(=O)n1C1CCCCC1)CCN(C)C3	none
Cn1c(-c2ccccn2)[n+](C)c2ccccc21	none
CS(=O)(=O)N1CCC(Oc2ccccc2C(=O)N2CCCCC2CO)CC1 (stereo unspecified)	MrgX1 antag -4.6 | MrgX1 ant reconf inactive | HEK293 Ca flux inactive | HEK293 Ca counter inactive | HEK293 Ca cntr2 inactive
CC1CCCN(C(=O)c2cn(-c3ccccc3)nc2-c2cccnc2)C1 (stereo unspecified)	MrgX1 antag -6.83 | MrgX1 ant reconf inactive | HEK293 Ca flux inactive | HEK293 Ca counter inactive | HEK293 Ca cntr2 inactive
Cc1nnc(N2CCC(C(=O)N3CCCCC3)CC2)c2nn(-c3ccc(Cl)cc3)c(C)c12	none
